Data from ChEMBL document CHEMBL3044785, “Isolation and identification of antifungal and antialgal alkaloids from Haplophyllum sieversii” (J Agric Food Chem, 2005).
Calls of active or inactive are those of the source. The calls are words filed in the database; no cut-off is given here.

How the values were obtained:
Phomopsis obscurans [1] = assay: Antifungal activity against Phomopsis obscurans assessed as growth inhibition at 50 to 150 uM measured up to 120 hr by 96-well microtiter assay; type: functional, organism-based; conditions: Paraphomopsis obscurans
How it was run: (§1)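 Filamentous-fungus broth microdilution in 96 wells, adapted from NCCLS M27A, with benomyl, azoxystrobin and captan as standards. Conidia came from 7–10-day PDA cultures, were filtered and set to 1.0 × 10^6 conidia/mL by A625 standard curve. Compounds were tested at 50.0, 100.0 and 150.0 µM. Growth was read as A620 at 0, 24, 48 and 72 h, plus 120 h for Phomopsis species. Percent inhibition was pooled from two experiments.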

Planktothrix perornata [2] = assay: Antialgal activity against Oscillatoria perornata assessed as lowest observed effect concentration measured for 4 days; type: functional
How it was run: (§2)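 Cyanobacteria (O. perornata, O. agardhii, Pseudanabaena LW397) and the green alga S. capricornutum were each maintained in continuous steady-state culture. Compound in dichloromethane was dried in quartz 96-well plates, then 200 µL culture was added. Final concentrations were 0.1, 1.0, 10.0 and 100.0 µM, in triplicate, and experiments were repeated. Plates were held at 29 °C under continuous light, and A650 was read every 24 h for 4 days. LOEC, LCIC and 96-h IC50 were taken from mean absorbance graphs.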

Pseudanabaena sp. [3] = assay: Antialgal activity against Pseudanabaena sp. LW397 assessed as inhibition measured for 96 hr; type: functional, organism-based; conditions: LW397, 96 h; how it was run: as §2
Botrytis cinerea = assay: Antifungal activity against Botryotinia fuckeliana assessed as growth inhibition at 50 to 150 uM measured up to 72 hr by 96-well microtiter assay; type: functional, organism-based; how it was run: as §1
Colletotrichum acutatum = assay: Antifungal activity against Colletotrichum acutatum assessed as growth inhibition at 50 to 150 uM measured up to 72 hr by 96-well microtiter assay; type: functional, organism-based; how it was run: as §1
Pseudanabaena sp. [4] = assay: Antialgal activity against Pseudanabaena sp. LW397 assessed as lowest complete inhibition concentration measured for 4 days; type: functional; how it was run: as §2
[5] = tested on: Selenastrum capricornutum; assay: Antialgal activity against Selenastrum capricornutum assessed as lowest observed effect concentration measured for 4 days; type: functional; how it was run: as §2
Diaporthe ampelina = assay: Antifungal activity against Diaporthe ampelina assessed as growth inhibition at 50 to 150 uM measured up to 120 hr by 96-well microtiter assay; type: functional, organism-based; how it was run: as §1
Fusarium oxysporum = assay: Antifungal activity against Fusarium oxysporum assessed as growth inhibition at 50 to 150 uM measured up to 72 hr by 96-well microtiter assay; type: functional, organism-based; how it was run: as §1
Colletotrichum fragariae = assay: Antifungal activity against Colletotrichum fragariae assessed as growth inhibition at 50 to 150 uM measured up to 72 hr by 96-well microtiter assay; type: functional, organism-based; how it was run: as §1
[6] = tested on: Selenastrum capricornutum; assay: Antialgal activity against Selenastrum capricornutum assessed as inhibition measured for 96 hr; type: functional, organism-based; how it was run: as §2
Planktothrix agardhii [7] = assay: Antialgal activity against Planktothrix agardhii assessed as lowest observed effect concentration measured for 4 days; type: functional; how it was run: as §2
Phomopsis obscurans [8] = assay: Antifungal activity against Phomopsis obscurans assessed as growth inhibition at 50 uM measured at 120 hr by 96-well microtiter assay; conditions: Paraphomopsis obscurans
[9] = tested on: Selenastrum capricornutum; assay: Antialgal activity against Selenastrum capricornutum assessed as lowest complete inhibition concentration measured for 4 days; type: functional; how it was run: as §2
Planktothrix perornata [10] = assay: Antialgal activity against Oscillatoria perornata assessed as lowest complete inhibition concentration measured for 4 daysos; type: functional; how it was run: as §2
[11] = tested on: Colletotrichum gloeosporioides; assay: Antifungal activity against Colletotrichum gloeosporioides assessed as growth inhibition at 50 to 150 uM measured up to 72 hr by 96-well microtiter assay; type: functional, organism-based; how it was run: as §1
Planktothrix agardhii [12] = assay: Antialgal activity against Planktothrix agardhii assessed as lowest complete inhibition concentration measured for 4 days; type: functional; how it was run: as §2
Pseudanabaena sp. [13] = assay: Antialgal activity against Pseudanabaena sp. LW397 assessed as lowest observed effect concentration measured for 4 days; type: functional; how it was run: as §2
Phomopsis obscurans [14] = assay: Antifungal activity against Phomopsis obscurans assessed as growth inhibition at 50 uM measured at 120 hr by 96-well microtiter assay; type: functional; conditions: Paraphomopsis obscurans; how it was run: as §1
Planktothrix perornata [15] = assay: Antialgal activity against Oscillatoria perornata assessed as inhibition measured for 96 hr; type: functional, organism-based; how it was run: as §2
[16] = tested on: Colletotrichum gloeosporioides; assay: Antifungal activity against Colletotrichum gloeosporioides assessed as growth inhibition at 150 µM measured at 48 hr by 96-well microtiter assay
[17] = tested on: Colletotrichum gloeosporioides; assay: Antifungal activity against Colletotrichum gloeosporioides assessed as growth inhibition at 150 µM measured at 72 hr by 96-well microtiter assay

SMILES	growth inhibition (GI) (Phomopsis obscurans [1])	Activity (Planktothrix perornata [2]) [µM]	growth inhibition (GI) (Colletotrichum acutatum)	Activity (Pseudanabaena sp. [4]) [µM]	Activity [5] [µM]	growth inhibition (GI) (Diaporthe ampelina)	growth inhibition (GI) (Fusarium oxysporum)	growth inhibition (GI) (Colletotrichum fragariae)	IC50 [6] [µM]	Activity (Planktothrix agardhii [7]) [µM]	inhibition at 50 µM (Phomopsis obscurans [8]) [%]	Activity [9] [µM]	Activity (Planktothrix perornata [10]) [µM]	growth inhibition (GI) [11]	Activity (Planktothrix agardhii [12]) [µM]	Activity (Pseudanabaena sp. [13]) [µM]	inhibition at 50 µM (Phomopsis obscurans [14]) [%]	IC50 (Planktothrix perornata [15]) [µM]	also measured
COc1ccc2[nH]c(=O)c3c(c2c1)OC(C)(C)C=C3 [HAPLAMINE]	Active	1	Active	100	10	Active	Active	Active	15.9	>100	> 80	100	10	Active	>100	1	> 80	1.8	IC50 (Pseudanabaena sp. [3]): 2 µM; growth inhibition (GI) (Botrytis cinerea): Active
COc1ccc([C@H]2OC[C@H]3[C@@H]2CO[C@@H]3c2ccc(OC)c(OC)c2)cc1OC [(+)-EUDESMIN]	Active	10	Active	100	100	Active	Active	Active		>100	> 80	>100	>100	Active	>100	100	> 80		
COc1c2ccoc2nc2c(OC)c(OCC3OC3(C)C)ccc12 (centres undefined) [ANHYDROEVOXINE]	Active		Active			Active	Active	Active			> 80			Active			> 80		
CC1(C)C=Cc2c(O)nc3ccccc3c2O1 [FLINDERSINE]	Active	10	Active	>100	10	Active	Active	Active	17.8	>100	> 80	100	100	Active	>100	>100	> 80	15.9	inhibition (INH) [16]: >65%; inhibition (INH) [17]: <40%
